# STEP inh: STEP phosphatase inhibitors, primary screen, biochemical, fluorescence intensity, uHTS. inhibition, % at 20 µM. recombinant STEP, OMFP fluorogenic substrate. Tyrosine-protein phosphatase non-receptor type 5 (Homo sapiens), P54829. actives 0.25% (n = 360,000);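 active = inhibition at 20 µM, scaled per plate between control wells, above about 37%, limit read from the data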;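 also: 0% = DMSO with enzyme and substrate and 100% = substrate only without enzyme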
#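 Assay system: isolated STEP enzyme. Buffer or medium: pH 6.0 Bis-Tris with DTT and Tween 20. Also added: fluorogenic phosphatase substrate OMFP at 25 µM final. Dosing: 20 µM, 1% DMSO. Timing: 20 min reaction, room temperature, in the dark. Measured by: fluorescence intensity, excitation 480 nm, emission 540 nm. Evaluation: normalized % inhibition.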
# DSG3 Ab inh: inhibitors of pemphigus antibody binding to DSG3, primary screen, biochemical, bead-based, flow cytometry, scFv-GFP | DSG3-coupled beads, scFv-anti-DSG3-GFP binding; active compounds read low | actives 0.48% (n = 310,000) | Desmoglein-3 (Homo sapiens), P32926 | AID 588358, 2011 | binding (percent of control), % at 10 µM;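 active = binding more than 3 SD below its plate's average and above zero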;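 also: hits lower antibody fragment binding to DSG3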
# LMPTP block: LMPTP phosphatase inhibitors, primary screen, biochemical, fluorescence intensity, uHTS; actives 0.22% (n = 360,000); inhibition, % at 20 µM; Low molecular weight phosphotyrosine protein phosphatase (Homo sapiens), P24666; recombinant LMPTP-A, OMFP fluorogenic substrate;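 active = compounds that cut the enzyme signal by at least half of the control window in the single-dose screen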;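 also: plate controls were DMSO wells with enzyme plus substrate for no effect and substrate without enzyme for full effect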
# Target sequence (P24666 whole entry, looked up): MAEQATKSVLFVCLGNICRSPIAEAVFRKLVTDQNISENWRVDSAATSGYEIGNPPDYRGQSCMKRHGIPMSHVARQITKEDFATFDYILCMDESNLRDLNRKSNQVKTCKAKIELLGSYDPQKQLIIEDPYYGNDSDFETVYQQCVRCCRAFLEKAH
#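 Test system: LMPTP-A, protein tyrosine phosphatase of low molecular weight; Input: 0.625 nM enzyme; Incubation: 50 min dark incubation at room temperature; Signal: endpoint fluorescence intensity from OMFP dephosphorylation; Read-out basis: % inhibition versus control wells.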
# SUMO1-SIM PPI: modulators of SUMO1 protein-protein interactions, primary screen, biochemical, uHTS; Small ubiquitin-related modifier 1 (Homo sapiens), P63165; SUMO1 binding to a labelled peptide, TR-FRET, 1 h; inhibition, % at 20 µM; actives 0.33% (n = 360,000); AID 602429, 2012; in the data active = inhibition above about 37%
# Target sequence (P63165 whole entry, looked up): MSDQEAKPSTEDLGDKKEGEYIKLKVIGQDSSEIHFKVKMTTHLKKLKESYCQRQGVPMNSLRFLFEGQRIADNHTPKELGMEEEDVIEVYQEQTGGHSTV
# Scp-1 inhibitor: Scp-1 phosphatase inhibitors, primary screen, biochemical, colorimetric, uHTS | inhibition, % at 20 µM | AID 493091, 2011 | Carboxy-terminal domain RNA polymerase II polypeptide A small phosphatase 1 (Homo … | Recombinant Scp1, phosphopeptide, malachite green phosphate absorbance | actives 0.88% (n = 340,000);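 active = inhibition above about 50% at 20 µM, limit read from the data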;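 also: plate controls were DMSO wells with enzyme for no effect and wells lacking enzyme for full effect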
# Target sequence (Q9GZU7 76-261 limits assumed): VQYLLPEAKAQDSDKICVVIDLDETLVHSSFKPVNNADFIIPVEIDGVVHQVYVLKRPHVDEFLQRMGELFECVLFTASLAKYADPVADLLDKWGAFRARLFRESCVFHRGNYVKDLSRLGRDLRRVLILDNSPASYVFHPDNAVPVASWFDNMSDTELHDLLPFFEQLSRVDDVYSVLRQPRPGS
#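 System: SCP-1 catalytic domain; Reagent: Phospho 17-mer peptide substrate; Doses: one concentration, 20 µM, with 1.0% DMSO; Incubation: 45 min room-temperature reaction, 5 min colour, 30 min stabiliser; Signal: Phosphate-binding colour reagent, absorbance read at 630 nm.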
# STEP conf: STEP phosphatase inhibitor hit confirmation, biochemical, fluorescence intensity, single concentration; shares compounds with STEP inh; recombinant STEP, OMFP fluorogenic substrate; inhibition, % at 20 µM; actives 32% (n = 520); AID 623866, 2012; call rule not given here;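 also: 0% = enzyme with substrate plus DMSO and 100% = substrate without enzyme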
# Active calls of the source: *; x = no result shown. In the library only some 1.7% were active in any assay of this set; here they are far more common.
SMILES,STEP inh,DSG3 Ab inh,LMPTP block,SUMO1-SIM PPI,Scp-1 inhibitor,STEP conf
Cc1cc(C(=O)CN2CCN(CC(=O)Nc3cccc(F)c3)CC2)c(C)n1C1CC1,-2,108,-1,-2,-16,x
CN(CC(=O)Nc1cccc(F)c1)CC(=O)Nc1ccccc1Oc1ccccc1,2,101,1,3,-1,x
Cc1ccccc1/C=N/Nc1nc2ccccc2c(=O)n1O,76*,113,1,-5,-8,20
CN(CC(=O)Nc1cccc(C(F)(F)F)c1)C1=NS(=O)(=O)c2ccccc21,0,95,0,-3,-3,x
COc1cc(OC)nc(C(NC(=O)C2CCN(Cc3ccc(Oc4ccccc4)cc3)CC2)c2ccc(F)cc2)n1 (stereo not given),2,x,1,3,x,x
CCN1CCN(c2nc(C)nc3c2sc(=S)n3C)CC1,93*,112,3,1,-4,-10
N#C/C(=C\C=C\c1ccccc1)c1nc(-c2ccc3c(c2)OCO3)cs1,-8,99,2,-11,-8,x
CCCCn1c(=O)c(CCC(=O)OC(C)C(=O)Nc2cccc(Cl)c2Cl)nc2ccccc21 (stereo not given),2,98,3,-5,-15,x
O=C(O)c1ccccc1C(=O)NCC(O)c1ccccc1 (stereo not given),91*,104,-1,6,-13,-4
CCOC(=O)N1CCC(N(CCN(C)C)C(=S)Nc2ccc(Oc3ccccc3)cc2)CC1,92*,91,-2,1,5,61*
Cc1nc(SCC#N)c2c3c(sc2n1)CCC3,2,x,-3,-3,-7,x
C/C(CC(C)C)=N\NS(=O)(=O)c1ccc(C)c([N+](=O)[O-])c1,90*,94,-1,-6,1,-4
CCOC(=O)N1CCC(N(CCN(C)C)C(=S)Nc2ccccc2OCC)CC1,45*,100,-5,-3,9,22
COc1ccccc1-c1csc(-n2ncc(C#N)c2N)n1,61*,111,41,95*,x,19
S=c1[nH]nc(-c2cccnc2)n1/N=C/c1ccccc1,49*,104,0,-2,-5,7
O=C1NC[C@H](Cc2ccccc2)N(C[C@@H]2CCCN2C[C@H](Cc2ccc(O)cc2)N2C[C@H](Cc3ccccc3)N(CC3CCCCCC3)C(=O)C2=O)C1=O,x,x,8,2,x,x
Cc1ccc(S(=O)(=O)N2CCN(C(=O)Cc3c(F)cccc3Cl)CC2)cc1,-1,104,0,1,-6,x
Cn1c(CSc2ncccn2)nnc1SCC(=O)N1CCCc2ccccc21,53*,101,-1,0,-2,-11
O=C(O)c1ccc(/C=N/Nc2nc3ccccc3[nH]2)cc1,49*,102,14,-9,38,0
CCOC(=O)c1c(NC(=O)C2CCCCC2C(=O)O)sc2c1CCCCC2 (stereo not given),2,110,0,4,-8,x
O=C1c2ccccc2C(c2nnnn2Cc2ccccc2)N1Cc1ccco1 (stereo not given),x,x,-1,6,x,x
S=C(NCCN1CCOCC1)C(=S)NCCN1CCOCC1,42*,100,-2,-19,-2,13
NS(=O)(=O)c1ccc(N2CCN(C(=O)C3COc4ccccc4O3)CC2)nc1 (stereo not given),2,101,-1,5,1,x
COc1ccc2[nH]c(=O)c(-c3nnn(-c4ccccc4)n3)cc2c1,0,101,1,-18,-5,x
O=C1CCCc2c1sc1nc3n(c(=O)c21)CCCCC3,45*,102,0,-21,-11,-10
SMILES,STEP inh,DSG3 Ab inh,LMPTP block,SUMO1-SIM PPI,Scp-1 inhibitor,STEP conf
Cc1cc(C)c(OCC(O)CN2CCN(C(=O)c3ccccc3)CC2)c(C)c1 (stereo not given),2,107,-2,5,-6,x
CC1=C(O)C(=O)C(C2=C(O)C(=O)C(C)=C(O)C2=O)=C(O)C1=O,65*,96,4,-13,-1,21*
COc1ccc(N2C(=O)CSC23C(=O)Nc2ccccc23)cc1OC (stereo not given),48*,100,3,6,0,8
O=C(CCCCCCCC(=O)c1ccccc1)c1ccccc1,-1,101,3,5,-4,x
Cc1ccc(Oc2ccccc2/C=C/C(=O)O)cc1,9,x,0,-7,1,x
CC1(C)CC(=O)C=C(NNC(=O)c2ccc(N)cc2)C1,120*,133,-1,-1,0,6
CCOC(=O)c1ccccc1N/C=C1\CCCCC1=O,58*,93,-1,-13,-11,1
CC(=O)Nc1ccc(C(=O)CN2CCN(c3ccccc3)CC2)cc1,47*,96,4,70*,-1,16
CC(=O)NC(CCS(C)(=O)=O)C(=O)Nc1c(C)cccc1C (stereo not given),-2,102,-1,5,-11,x
COc1cc2ccccc2cc1C(=O)NC(=S)Nc1cccc(C(=O)O)c1,42*,x,2,9,22,13
Cc1ccccc1COc1cccc(/C=N/NC(=O)c2nnn(-c3nonc3N)c2C)c1,91*,x,36,1,-3,0
COc1ccc(/C=C/C(=O)c2ccccc2O)cc1CN1CCOCC1,52*,111,2,1,-3,-10
CC(=O)c1sc(NC(=O)c2ccc(F)c(F)c2)nc1C,58*,95,42,-10,44,16
CCOC(=O)C1=C(C)N=c2s/c(=C/c3ccccc3)c(=O)n2C1c1ccc(OC)c(OC)c1 (stereo not given),6,107,1,-15,-2,x
O=C(COc1cc2oc(=O)c3c(c2cc1Cl)CCC3)Nc1ccccn1,5,73,15,7,1,x
COc1ccc(-c2csc(NC(C)c3nc4cc(C(F)(F)F)ccc4n3CCOCCO)n2)cc1 (stereo not given),44*,101,3,1,-1,15
c1ccc(OCc2nnc3n2N=C(c2ccccc2)CS3)cc1,70*,88,1,-5,-5,0
O=C(O)CCCCCn1c(SCc2cc(=O)n3cc(Cl)ccc3n2)nc2ccsc2c1=O,65*,99,-1,-14,0,12

# Source: PubChem BioAssay (several laboratories)
